Experimental findings from ChEMBL document CHEMBL3421565, “β-D-2'-C-Methyl-2,6-diaminopurine Ribonucleoside Phosphoramidates are Potent and Selective Inhibitors of Hepatitis C Virus (HCV) and Are Bioconverted Intracellularly to Bioactive 2,6-Diaminopurine and Guanosine 5'-Triphosphate Forms” (J Med Chem, 2015) are described below.

The subject of series [1] is HepG2. Description: Mitochondrial toxicity in human HepG2 cells assessed as effect on nuclear beta-actin DNA level incubated for 14 days by real-time PCR method. The format is cell-based. Particulars: hepg2, 336 h. In outline: (§1)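 HepG2 cells in DMEM with 4.5 g/L glucose and 10% heat-inactivated FBS, seeded at 5000 cells/well on collagen; compounds added 1 day later at final 1–50 μM. Medium and compound renewed every 3–4 days for 14 days; duplicates in two independent experiments. COXII mtDNA and nuclear β-actin DNA measured by real-time PCR, normalised to untreated control; IC₅₀ calculated.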
A general note: Real-time PCR tracks product formation cycle by cycle.

The test system of series [2] is HepG2. Description: Mitochondrial toxicity in human HepG2 cells assessed as induction of lactic acid levels at 50 uM incubated for 14 days. The format is cell-based. Particulars: hepg2, 336 h. In a few lines: (§2)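 After 14 days of HepG2 exposure to compound (same culture regimen as the mtDNA assay), lactic acid in culture supernatant quantified with a D-/L-lactic acid kit by absorbance. Results expressed as % lactic acid over % nuclear DNA (β-actin control); mean of triplicates from a single plate.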

Another series deals with Hepatitis C virus. Description: Antiviral activity against HCV infected in human HuH7 cells assessed as reduction in replicon RNA levels incubated for 5 days by RT-PCR assay. The format is functional, organism-based, Hepacivirus hominis. Particulars: Huh-7, 120 h. In outline:
(§3)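 Huh-7 clone B cells carrying HCV replicon RNA, seeded at 3000 cells/well; compounds added in dose response in triplicate right after seeding. Incubated 5 days at 37 °C, 5% CO₂. Total RNA extracted; replicon RNA and rRNA internal control co-amplified by one-step multiplex real-time RT-PCR. Antiviral effect taken as ΔCt versus no-drug control; cytotoxicity read from rRNA reduction.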
(In general: Replicon systems follow genome replication, usually without infectious particles.)

In series [3] the test system is HepG2. Description: Mitochondrial toxicity in human HepG2 cells assessed as induction of lactic acid levels at 10 uM incubated for 14 days. The format is cell-based. Particulars: hepg2, 336 h. In outline: as §2
The test system of series [4] is HepG2. The experiment in a line: Mitochondrial toxicity in human HepG2 cells assessed as effect on mitochondrial cytochrome c oxidase subunit 2 DNA level incubated for 14 days by real-time PCR method. The series is classed as cell-based. Particulars: hepg2, 336 h. In a few lines: as §1
The nature of series [5]: Drug metabolism in human primary hepatocytes assessed as 2'-C-Me-DAPN-TP level at 50 uM incubated for 4 hrs at 37 degC by LC-MS/MS method. The format is ADME, cell-based, Hepatocyte. In a few lines: (§4)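 Huh-7 cells (after attachment) or freshly plated primary human hepatocytes (after overnight acclimatation), 1 × 10⁶ cells/well, exposed to 50 μM compound for 4 h at 37 °C. Cells washed twice with ice-cold PBS and extracted overnight at −20 °C in 70% methanol containing 20 nM ddATP. Mono-, di- and triphosphates quantified by LC–MS/MS as pmol/10⁶ cells; three replicates.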

Series [6] deals with HepG2. The experiment in a line: Mitochondrial toxicity in human HepG2 cells assessed as induction of lactic acid levels at 1 uM incubated for 14 days. Particulars: hepg2, 336 h. The series is classed as cell-based. In outline: as §2
Series [7] can be described thus: Drug metabolism in human HuH7 cells assessed as 2'-C-Me-GTP level at 50 uM incubated for 4 hrs at 37 degC by LC-MS/MS method. The series is classed as ADME, cell-based. Particulars: huh-7, 4 h. In outline: as §4
The nature of series [8]: Drug metabolism in human HuH7 cells assessed as 2'-C-Me-DAPN-TP level per million cells at 50 uM incubated for 4 hrs at 37 degC by LC-MS/MS method. Particulars: huh-7, 4 h. The series is classed as ADME, cell-based. In a few lines:
as §4

The next series has as its system Vero. Description: (§5) Cytotoxicity against African green monkey Vero cells assessed as reduction in cell viability incubated for 5 days by Cell-titer 96 aqueous one solution cell proliferation assay. The series is classed as cell-based. Particulars: chlorocebus sabaeus, vero, 120 h.
The nature of series [9]: (§6) Cytotoxicity against human PBMC assessed as reduction in cell viability incubated for 5 days by Cell-titer 96 aqueous one solution cell proliferation assay. The format is cell-based. Particulars: PBMC.
Series [10] in a line: (§7) Cytotoxicity against human CEM cells assessed as reduction in cell viability incubated for 5 days by Cell-titer 96 aqueous one solution cell proliferation assay. The format is cell-based, CCRF-CEM. Particulars: CEM cells (CCRF-CEM).
A short description of series [11]: as §5. Particulars: chlorocebus sabaeus, Vero cells. The series is classed as cell-based.
A short description of series [12]: Cytotoxicity against human HuH7 cells assessed as reduction in rRNA levels incubated for 5 days by RT-PCR assay. The series is classed as cell-based, Huh-7. In a few lines: as §3
The next series has as its system PBMC. Described as §6. The series is classed as cell-based. Particulars: pbmc, 120 h.
For a further series, the system named is CCRF-CEM. Described as §7. The format is cell-based. Particulars: ccrf-cem, 120 h.
The test system of series [13] is HepG2. Description: Toxicity in human HepG2 cells assessed as increase in cell death at 10 uM. The series is classed as cell-based. Particulars: hepg2, 10 µM.

pEC50: −log10 of the molar value. Some results are limits rather than exact numbers.

With `CC(C)OC(=O)CCc1ccccc1OP(=O)(N[C@@H](C)C(=O)OC(C)C)OC[C@H]1O[C@@H](n2cnc3c(N)nc(N)nc32)[C@](C)(O)[C@H]1O` (some centres not stated), the values for the CC50 in the series on HepG2 [1], in the series with HepG2 [4] and in the series on Vero were over 50 µM, over 50 µM and over 100 µM, respectively. For the same compound, the Activity is on record as 80% with HepG2 [2], 81% in the series with HepG2 [3] and 90% with HepG2 [6]. Further, the pEC50 (as a rule, the negative decadic logarithm of the EC50, by convention in mol/L) in the series with Hepatitis C virus was 6.15. In addition, the EC90 – broadly, the concentration at which the effect reaches the 90% level – with Hepatitis C virus was determined as 2500 nM. The Drug metabolism entry in series [5], in series [7] and in series [8] was “metabolite_detected” throughout.
With `CCOC(=O)CCc1ccccc1OP(=O)(OC[C@H]1O[C@@H](n2cnc3c(N)nc(N)nc32)[C@](C)(O)[C@@H]1O)Oc1ccccc1CCC(=O)OCC`, the pEC50 in the series on Hepatitis C virus is under 5.00. For the same compound, the EC90 in the series on Hepatitis C virus was over 10000 nM. The CC50 (as a rule, the concentration giving 50% cytotoxicity) at 120 h in series [9] was 64 µM; in series [10] it was 25 µM; in series [11] it was 90 µM; in series [12] (HuH7 cells), over 10 µM.
For `COc1nc(N)nc2c1ncn2[C@@H]1O[C@H](COP(=O)(N[C@@H](C)C(=O)OCC(C)(C)C)Oc2cccc3ccccc23)[C@@H](O)[C@@]1(C)O` (some centres not stated) [BMS-986094], the CC50 in the series with HepG2 [1] is under 1 µM; in the series on HepG2 [4], 4.7 µM; with PBMC it was 4.7 µM; in the series on CCRF-CEM, 8.7 µM; in the series with Vero, 14 µM; in series [12] (huh-7, 120 h), 800 nM. In addition, in the series with Hepatitis C virus, the pEC50 was 7.70. In the series with Hepatitis C virus, the EC90 came to 40 nM. The Activity was 190% in the series on HepG2 [6] and “Toxic” in the series with HepG2 [13].
